# A selection: hits, their analogues and other compounds. The true share with any hit is near 2.6%.
# Platelet DG rel = inhibitors of platelet dense granule secretion, primary screen, cell-based, MLPCN, human platelets | human platelet-rich plasma, SFLLRN dense granule ATP release, luminescence | inhibition, %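 (compounds screened at 7.5 µM in platelet-rich plasma)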 | 300,000 compounds, 0.22% hits;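 active = mean replicate score, as percent of positive control, at or above 50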
# SENP8 block-1 = human SENP8 protease inhibitors, primary screen, biochemical, fluorescence, Nedd8 protein substrate, uHTS | recombinant SENP8 | 360,000 compounds, 0.64% hits | Sentrin-specific protease 8 (Homo sapiens), Q96LD8 | inhibition, % at 20 µM; in the data active = inhibition mostly above about 40%, no sharp cut-off; inactive = mostly below about 27%
# Target sequence (Q96LD8 whole entry, looked up): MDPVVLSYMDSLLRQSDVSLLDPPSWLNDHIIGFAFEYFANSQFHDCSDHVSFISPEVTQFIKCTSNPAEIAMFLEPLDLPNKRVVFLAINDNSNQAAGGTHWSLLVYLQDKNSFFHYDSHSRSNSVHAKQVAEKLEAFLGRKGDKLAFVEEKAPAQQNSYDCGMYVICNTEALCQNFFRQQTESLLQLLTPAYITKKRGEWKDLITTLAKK
# SENP1 FRET inh = human SENP1 catalytic domain inhibitors, primary screen, biochemical, FRET, uHTS; AID 624204, 2012; inhibition, % at 10 µM; Sentrin-specific protease 1 (Homo sapiens), Q9P0U3; recombinant SENP1 catalytic domain, CyPet-SUMO1-YPet FRET cleavage; 360,000 compounds, 0.21% hits;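 active = inhibition at least 30% at 10 µM, raw YFP signal under a set limit, fluorescence ratio 0.5 to 1.5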;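 also: 0% = enzyme with DMSO and 100% = no enzyme wells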
#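 material = recombinant human SENP1 catalytic domain, His6-tagged | quantity = 20 pM enzyme | reagent = 25 nM SUMO1 FRET substrate | compound dosing = 10 µM single point, 0.5% DMSO | timing = 50 min enzyme reaction, room temperature, light-protected | detection = FRET, CFP and YFP emission | control set = no-enzyme low, enzyme-DMSO high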
# SENP8 block-2 = SENP8 protease inhibitors, primary screen, biochemical, luminescence; Sentrin-specific protease 8 (Homo sapiens), Q96LD8; purified SENP8, Z-RLRGG-aminoluciferin cleavage; inhibition, % at 10 µM; 330,000 compounds, 1.2% hits; in the data active = inhibition above about 50%
# SENP7 block = SENP7 protease inhibitors, primary screen, biochemical, luminescence, uHTS; inhibition, % at 5 µM; 330,000 compounds, 1.5% hits; AID 434973, 2010; recombinant SENP7, Z-RLRGG-aminoluciferin luminescence, 40 min;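 active = inhibition above about 50% at the single test dose, limit read from the data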;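 also: plate controls were DMSO with enzyme for no effect and no enzyme buffer wells for full effect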
# SENP6 inh = SENP6 protease inhibitors, primary screen, biochemical, luminescence, uHTS; 330,000 compounds, 1.8% hits; Recombinant SENP6 catalytic domain, aminoluciferin luminescence; inhibition, % at 10 µM;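 active = inhibition above about 50% at the single tested dose, limit read from the data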;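 also: plate controls were DMSO wells with enzyme for no effect and DMSO wells lacking enzyme for full effect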
# SENP8 conf = SENP8 protease inhibitors, retest, confirmation, biochemical, luminescence, single concentration; shares compounds with SENP7 block; Recombinant SENP8, Z-RLRGG-aminoluciferin luminescence, 60 min; inhibition, % at 12.5 µM; 6,200 compounds, 40% hits; AID 488912, 2010;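 active = mean inhibition across replicates above about 50%, limit read from the data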
# SENP6 confirm = SENP6 protease inhibitors, confirmation, biochemical, luminescence, single concentration | 6,200 compounds, 58% hits | recombinant SENP6, Z-RLRGG-aminoluciferin luminescence | inhibition, % at 12.5 µM | shares compounds with SENP7 block | AID 488915, 2010
# SENP7 conf = SENP7 protease inhibitors, retest, confirmation, biochemical, luminescence, single concentration | shares compounds with SENP7 block | inhibition, % at 12.5 µM | recombinant SENP7, Z-RLRGG-aminoluciferin luminescence, 40 min | 6,200 compounds, 69% hits
# Casp3 SENP sel = caspase-3 protease inhibitors, confirmation, selectivity assay for SENP inhibitor project, biochemical, single concentration. shares compounds with SENP7 block. purified caspase-3, Z-DEVD-aminoluciferin luminescence, 60 min. inhibition, % at 12.5 µM. 6,200 compounds, 60% hits. AID 488918, 2010;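 active = mean inhibition above about 50%, limit read from the data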;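 also: plate controls were enzyme with DMSO for no effect and wells without caspase-3 for full effect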
# Target sequence (P42574 28-227 limits assumed): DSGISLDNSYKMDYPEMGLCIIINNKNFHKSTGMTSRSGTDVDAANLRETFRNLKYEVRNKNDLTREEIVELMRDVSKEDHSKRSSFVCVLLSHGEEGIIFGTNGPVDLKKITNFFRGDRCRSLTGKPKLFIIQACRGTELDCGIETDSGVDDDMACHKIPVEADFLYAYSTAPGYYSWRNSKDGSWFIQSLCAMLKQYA
# SENP luc ctr = interferes with luciferase luminescence in SENP counter-screen; shares compounds with SENP7 block; Pre-incubated SENP8/Z-RLRGG-aminoluciferin, luciferase luminescence interference; inhibition, % at 12.5 µM; 6,200 compounds, 39% hits; AID 488919;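 active = mean inhibition above about 50% when retested at one dose, limit read from the data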;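 also: plate controls were DMSO wells with completed reaction for no effect and substrate without enzyme for full effect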
# * = called active by the depositor; . = not tested or not shown.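 The calls were made as follows, unless noted: active = mean inhibition above about 50% in the one-dose retest (limit read from the data); inactive = the rest.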
SMILES,Platelet DG rel,SENP8 block-1,SENP1 FRET inh,SENP8 block-2,SENP7 block,SENP6 inh,SENP8 conf,SENP6 confirm,SENP7 conf,Casp3 SENP sel,SENP luc ctr
Nc1nonc1C(=O)N/N=C/c1ccc([N+](=O)[O-])o1,2,34,2,9,3,13,.,.,.,.,.
Cc1c(N=Nc2c(O)[nH]c(=S)[nH]c2=O)c(=O)n(-c2ccccc2)n1C,9,22,3,-5,10,3,.,.,.,.,.
CCCCn1c(N)c(C(=O)NCc2cccs2)c2nc3ccccc3nc21,-2,-257,-20,93*,38,88*,10,18,17,2,2
COc1ccc(-c2nc3ccccc3c(=O)o2)cc1,7,9,1,19,90*,81*,63*,44,75*,54*,34
CC(C)[C@H]1C(=O)N2CCC[C@H]2[C@]2(O)O[C@](NC(=O)[C@@H]3C=C4c5cccc6[nH]cc(c56)C[C@H]4N(C)C3)(C(C)C)C(=O)N12,.,-379,-29,43,40,52*,-11,4,-7,-2,-8
CC(C)C[C@H]1C(=O)N2CCCC2[C@]2(O)O[C@](NC(=O)[C@@H]3C=C4c5cccc6[nH]cc(c56)CC4N(C)C3)(C(C)C)C(=O)N12 (stereo partly drawn),1,-389,-29,42,33,54*,17,30,10,6,-2
O=C(Nc1ccc(Cl)cc1)Nc1nccs1,6,16,2,25,52*,68*,50*,50*,77*,39,37
CCCCNC(=O)c1c(N)n(Cc2ccc3c(c2)OCO3)c2nc3ccccc3nc12,1,-270,-26,89*,62*,94*,-7,3,-2,5,3
CCOC(=O)c1c(N)n(Cc2ccco2)c2nc3ccccc3nc12,.,-316,-25,7,-2,14,.,.,.,.,.
CN(C)C(=O)Oc1ccc(-c2cn3cc(Cl)ccc3n2)cc1,20,-190,2,91*,94*,-1,-24,93*,102*,97*,44
COC(=O)C1=Nc2ccccc2/C1=C\c1c(O)n(C)c(=O)n(C)c1=O,10,-11,-16,8,-1,-13,.,.,.,.,.
CC(=O)NCC1=C(c2cccc3ccccc23)C[C@@H]2CC[C@H]1N2Cc1ccco1,.,10,1,.,.,.,.,.,.,.,.
COc1cc2c(cc1OC)-c1c(OC)c(OC)cc3c1C(C2)N(C)CC3 (stereo not drawn),1,-136,24,58*,55*,82*,-2,73*,30,24,-3
N/C(=N\[N+](=O)[O-])N/N=C/c1ccc(O)cc1,31,13,1,67*,79*,92*,78*,75*,91*,92*,81*
O=Cc1c(C(=O)O)n(Cc2ccccc2Cl)c2ccccc12,-10,5,1,-2,-5,-17,.,.,.,.,.
CCCOC(=O)c1c(N)n(Cc2cccs2)c2nc3ccccc3nc12,0,-284,-73,-2,-2,5,.,.,.,.,.

# Screens (PubChem)
